Measurements from ChEMBL document CHEMBL1136011, “Nitric oxide releasing morpholine derivatives as hypolipidemic and antioxidant agents” (J Med Chem, 2002).

Assays:
[1] = system: Rattus norvegicus; assay: Hypolipidemic activity as percentage decrease in plasma levels of the LDL-cholesterol at 168 administered perorally in rats; format: functional
Method in brief: (§1)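 Test agent 168 μmol/kg given orally to rats 3 h before Triton WR 1339 (200 mg/kg ip, aqueous solution). Blood is drawn from the aorta 24 h after Triton, and plasma total cholesterol, LDL-cholesterol and triglyceride are determined. Groups of four to six rats; Student's t-test.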

[2] = system: Rattus norvegicus; assay: Hypolipidemic activity as percentage decrease in plasma levels of the LDL-cholesterol at 56 uM/kg administered intraperitoneally in rats; format: functional
Method in brief: (§2)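 Hyperlipidemia induced in rats by Triton WR 1339 (200 mg/kg ip, aqueous solution). 1 h later, test agent 56 μmol/kg in saline given ip; controls receive saline alone. Blood is drawn from the aorta 24 h after Triton, and plasma total cholesterol, LDL-cholesterol and triglyceride are determined. Groups of four to six rats; Student's t-test.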

[3] = system: Rattus norvegicus; assay: Hypolipidemic activity as percentage decrease in plasma levels of the cholesterol at 168 administered perorally in rats; format: functional; method in brief: as §1
[4] = system: Rattus norvegicus; assay: Hypolipidemic activity as percentage decrease in plasma levels of the cholesterol at 56 uM/kg administered intraperitoneally in rats; format: functional; method in brief: as §2
[5] = system: Rattus norvegicus; assay: Hypolipidemic activity as percentage decrease in plasma levels of the triglyceride at 168 administered perorally in rats; format: functional; method in brief: as §1
[6] = system: Rattus norvegicus; assay: Hypolipidemic activity as percentage decrease in plasma levels of the triglyceride at 56 uM/kg administered intraperitoneally in rats; format: functional; method in brief: as §2
[7] = In vitro percentage release of nitric oxide.
Method in brief: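 Nitric oxide release measured spectrophotometrically at 540 nm with a commercial kit. Determinations at least in duplicate.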

CN1CCOC(OCCCO[N+](=O)[O-])(c2ccc(-c3ccccc3)cc2)C1 (stereo not drawn)
Decrease [1]: 36%
Decrease [2]: 47%
Decrease [3]: 40%
Decrease [4]: 63%
Decrease [5]: 54%
Decrease [6]: 85%
% release of nitric oxide [7]: 17.3%

CN1CCOC(OCCCO[N+](=O)[O-])(c2ccccc2)C1 (stereo not drawn)
Decrease [2]: 43%
Decrease [4]: 20%
Decrease [6]: 45%
% release of nitric oxide [7]: 27.2 µM µM-1

O=[N+]([O-])OCCCOC1(c2ccc(-c3ccccc3)cc2)CN2CCCCC2CO1 (stereo not drawn)
Decrease [2]: 25%
Decrease [4]: 20%
Decrease [6]: 37%
% release of nitric oxide [7]: 4.6%

CN1CC(OCCCO[N+](=O)[O-])(c2ccc(-c3ccccc3)cc2)OC2CCCCC21 (stereo not drawn)
Decrease [2]: 1%
Decrease [4]: 23%
Decrease [6]: 38%
% release of nitric oxide [7]: 1%

CC(=O)N[C@@H](C(=O)O)C(C)(C)SN=O
% release of nitric oxide [7]: 56.7%

CC(C)(Sc1cc(C(C)(C)C)c(O)c(C(C)(C)C)c1)Sc1cc(C(C)(C)C)c(O)c(C(C)(C)C)c1 [PROBUCOL]
Decrease [2]: 18%
Decrease [4]: 18%
Decrease [6]: 11%
